Data from article PMC10973196 (Saudi Pharmaceutical Journal : SPJ, 2024).
Values after ≈ are worked out from the molar mass of the structure shown.

How the values were obtained:
[1] = system: lung cancer cell (A549); assay: Cell viability; type: cell-based; conditions: Homo sapiens, A549, 48 h, read-out: IC50, cytotoxic activity
In short: (§1)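 Cells were seeded in 96-well plates, grown for 24 h, then exposed to test compounds at various concentrations for 48 h. MTT solution (5 mg/mL) was added for 2–4 h at 37 °C, and formazan absorbance was read at 570 nm. Viability was expressed as treated/untreated absorbance ×100, and IC50 was fitted from viability dose-response curves.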

[2] = Cell viability; type: cell-based; conditions: human, normal HUVEC cells
In short: as §1

[3] = target: SARS-CoV-2 main protease (Mpro) (Severe acute respiratory syndrome coronavirus 2, UniProt P0DTD1); assay: biochemical

Row | Compound | IC50 [1] | IC50 at 48 h [2] | IC50 [3]
1 | C[C@@H]1O[C@@H](Oc2cc3c(=O)oc4c(O)c(O)cc5c(=O)oc(c2O)c3c45)[C@H](O)[C@H](O)[C@H]1O [Compound 10, ellagic acid-2-O-α-L-rhamnopyranoside (eschweilenol C)] | > 100 µg/mL | > 100 µg/mL | 22.3 µM
2 | O=c1cc(-c2ccc(O)cc2)oc2cc(O)c([C@@H]3O[C@H](CO)[C@@H](O)[C@H](O)[C@H]3O)c(O)c12 [Compound 14, apigenin-6-C-β-D-glucoside (isovitexin)] | > 100 µg/mL | > 100 µg/mL | 21.7 µM
3 | COc1cccc2c1C(=O)c1c(O)c3c(c(O)c1C2=O)C[C@@](O)(C(=O)CO)C[C@@H]3O[C@H]1C[C@H](N)[C@H](O)[C@H](C)O1 [Doxorubicin, reference compound] | 1.45 ± 0.05 µg/mL (≈ 2.67 µM) | 2.5 ± 0.1 µg/mL (≈ 4.6 µM) | –
